Legend:
[1] = molecular target: Transient receptor potential cation channel subfamily V member 1 (Rattus norvegicus, UniProt O35433); test: Binding affinity to vanilloid VR1 receptor using [3H]resiniferatoxin ([3H]-RTX) in rat spinal cord membranes; type: cell membranes, Membrane
Outline: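 Radioligand displacement binding used these systems: CB1, rat cerebellum membranes with [3H]WIN55212-2; CB2, HEK293EBNA cells transfected with the human CB2 receptor, with [3H]CP55940; VR1, rat spinal cord membranes with [3H]RTX. Ki values come from two independent experiments, each run in triplicate, and are reported as mean ± standard error.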

Cannabinoid receptor 2 = Cannabinoid receptor 2 (Homo sapiens, UniProt P34972); test: Binding affinity to human CB2 cannabinoid receptor using [3H]CP-55940 in HEK293 EBNA transfected cells; type: cell-based
Sequence of Cannabinoid receptor 2 (P34972 whole entry): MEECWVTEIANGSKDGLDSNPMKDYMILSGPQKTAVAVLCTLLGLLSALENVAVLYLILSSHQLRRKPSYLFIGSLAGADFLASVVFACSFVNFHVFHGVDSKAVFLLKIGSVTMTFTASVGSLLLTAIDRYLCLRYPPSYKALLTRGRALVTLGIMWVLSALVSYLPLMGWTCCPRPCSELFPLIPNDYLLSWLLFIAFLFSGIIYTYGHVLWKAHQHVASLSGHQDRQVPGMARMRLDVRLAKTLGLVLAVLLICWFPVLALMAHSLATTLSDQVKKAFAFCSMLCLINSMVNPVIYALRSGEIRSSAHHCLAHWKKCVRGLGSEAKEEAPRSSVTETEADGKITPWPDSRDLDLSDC

U-937 [2] = test: Ability to inhibit [3H]anandamide uptake in human lymphoma U937 cells; type: functional, cell-based
Outline: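 IC50 values come from three independent experiments, each run in triplicate, and are reported as mean ± standard error.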

Cannabinoid receptor 1 = Cannabinoid receptor 1 (Rattus norvegicus, UniProt P20272); test: Binding affinity to CB1 cannabinoid receptor using [3H]WIN-55212-2 in rat cerebellum membranes; type: cell membranes, Membrane
Sequence of Cannabinoid receptor 1 (P20272 whole entry): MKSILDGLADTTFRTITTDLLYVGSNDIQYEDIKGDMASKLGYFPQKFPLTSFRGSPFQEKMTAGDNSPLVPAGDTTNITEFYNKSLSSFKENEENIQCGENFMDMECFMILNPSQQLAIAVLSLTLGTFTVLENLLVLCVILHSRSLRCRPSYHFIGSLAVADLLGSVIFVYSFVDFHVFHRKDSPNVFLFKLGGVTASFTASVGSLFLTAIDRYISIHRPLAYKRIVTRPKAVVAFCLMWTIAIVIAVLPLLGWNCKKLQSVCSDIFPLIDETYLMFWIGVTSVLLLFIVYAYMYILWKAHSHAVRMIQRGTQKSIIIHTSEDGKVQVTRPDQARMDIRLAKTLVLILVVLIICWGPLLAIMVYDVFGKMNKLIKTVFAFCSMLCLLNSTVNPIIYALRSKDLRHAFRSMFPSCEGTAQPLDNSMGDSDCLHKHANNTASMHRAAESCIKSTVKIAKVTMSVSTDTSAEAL

U-937 [3] = test: Ability to inhibit [3H]anandamide uptake in human lymphoma U937 cells; inactive; type: functional, cell-based

Sequence of Transient receptor potential cation channel subfamily V member 1 (O35433 whole entry): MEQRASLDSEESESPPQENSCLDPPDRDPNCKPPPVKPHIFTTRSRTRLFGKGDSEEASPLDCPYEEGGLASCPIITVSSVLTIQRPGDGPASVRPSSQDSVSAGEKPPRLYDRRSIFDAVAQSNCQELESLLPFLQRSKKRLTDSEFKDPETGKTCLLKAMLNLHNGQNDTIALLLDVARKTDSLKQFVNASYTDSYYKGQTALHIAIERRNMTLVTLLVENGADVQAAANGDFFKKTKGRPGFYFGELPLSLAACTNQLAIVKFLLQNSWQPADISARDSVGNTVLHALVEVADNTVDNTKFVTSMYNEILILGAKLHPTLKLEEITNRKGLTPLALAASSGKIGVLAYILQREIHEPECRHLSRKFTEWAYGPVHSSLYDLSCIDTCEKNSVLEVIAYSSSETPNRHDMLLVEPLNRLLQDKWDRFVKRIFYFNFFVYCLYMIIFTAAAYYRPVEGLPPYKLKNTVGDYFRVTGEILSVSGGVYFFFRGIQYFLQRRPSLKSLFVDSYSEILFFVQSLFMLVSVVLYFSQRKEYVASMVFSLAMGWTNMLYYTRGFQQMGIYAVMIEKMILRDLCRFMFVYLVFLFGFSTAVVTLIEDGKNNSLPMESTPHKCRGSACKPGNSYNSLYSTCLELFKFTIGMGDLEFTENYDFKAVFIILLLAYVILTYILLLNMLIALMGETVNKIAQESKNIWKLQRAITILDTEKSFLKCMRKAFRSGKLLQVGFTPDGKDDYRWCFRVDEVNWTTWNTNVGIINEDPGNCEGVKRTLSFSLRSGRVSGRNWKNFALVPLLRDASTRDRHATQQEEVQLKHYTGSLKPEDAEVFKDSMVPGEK

| SMILES | Ki [1] | Ki (Cannabinoid receptor 2) | IC50 (U-937 [2]) | Ki (Cannabinoid receptor 1) | IC50 (U-937 [3]) |
| --- | --- | --- | --- | --- | --- |
| CCCCC/C=C\C/C=C\C/C=C\C/C=C\CCCC(=O)OCC1CCOC1 (configuration not stated) | > 5000 nM | > 1000 nM | – | – | – |
| CCCCC/C=C\C/C=C\C/C=C\C/C=C\CCCC(=O)NCc1ccoc1 | > 5000 nM | 67 nM | 800 nM | > 1000 nM | – |
| CCCCC/C=C\C/C=C\C/C=C\C/C=C\CCCC(=O)Nc1ccc(O)cc1 | > 5000 nM | > 1000 nM | 4000 nM | > 1000 nM | – |
| CCCCC/C=C\C/C=C\C/C=C\C/C=C\CCCC(=O)NCC1CCCO1 (configuration not stated) | > 5000 nM | > 1000 nM | 8000 nM | > 1000 nM | – |
| CCCCC/C=C\C/C=C\C/C=C\C/C=C\CCCC(=O)OCc1ccco1 | > 5000 nM | > 1000 nM | 24000 nM | > 1000 nM | – |
| CCCCC/C=C\C/C=C\C/C=C\C/C=C\CCCC(=O)OCC1CCCO1 (configuration not stated) | > 5000 nM | > 1000 nM | 18000 nM | > 1000 nM | – |
| CCCCC/C=C\C/C=C\C/C=C\C/C=C\CCCC(=O)OCc1ccoc1 | < 5000 nM | > 1000 nM | 14000 nM | > 1000 nM | – |
| CCCCC/C=C\C/C=C\C/C=C\C/C=C\CCCC(=O)OCc1cccs1 | > 5000 nM | > 1000 nM | – | > 1000 nM | Not Active |
| CCCCC/C=C\C/C=C\C/C=C\C/C=C\CCCC(=O)OCc1ccsc1 | > 5000 nM | > 1000 nM | 3000 nM | > 1000 nM | – |
| CCCCC/C=C\C/C=C\C/C=C\C/C=C\CCCC(=O)NCc1cccn1C | > 5000 nM | 70 nM | 5000 nM | 124 nM | – |
| CCCCC/C=C\C/C=C\C/C=C\C/C=C\CCCC(=O)NCCO [ANANDAMIDE] | 169 nM | – | – | – | – |
| CCCCC/C=C\C/C=C\C/C=C\C/C=C\CCCC(=O)NCc1ccco1 | < 5000 nM | > 1000 nM | 5000 nM | > 1000 nM | – |
| CCCCC/C=C\C/C=C\C/C=C\C/C=C\CCCC(=O)NCc1cccs1 | > 5000 nM | > 1000 nM | 5700 nM | > 1000 nM | – |

Reference: ChEMBL document CHEMBL1134315 (J Med Chem, 2001)
